Experimental data from ChEMBL document CHEMBL1152649, “Synthesis, cytotoxicity and human telomerase inhibition activities of a series of 1,2-heteroannelated anthraquinones and anthra[1,2-d]imidazole-6,11-dione homologues” (2009).

What was measured:
[1] = Cytotoxicity against human H1299 cells at 1 uM after 48 hrs by MTT assay; format: functional; conditions: NCI-H1299, 48 h
Method in brief: (§1)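 H1299 non-small cell lung cancer cells were grown in RPMI 1640 with 10% FBS, penicillin and streptomycin at 37 °C under 5% CO2. About 2 × 10³ cells per well were seeded and left 24 h. Compounds were dissolved fresh in DMSO, diluted into complete medium and applied for 48 h. MTT was then added for 4 h at 37 °C, followed by lysis buffer (20% SDS, 50% DMF) for 16 h, and absorbance was read at 550 nm.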

[2] = Cytotoxicity against human H1299 cells at 10 uM after 48 hrs by MTT assay; format: functional; conditions: NCI-H1299, 48 h; method in brief: as §1
[3] = Cytotoxicity against human H1299 cells at 100 uM after 48 hrs by MTT assay; format: functional; conditions: NCI-H1299, 48 h; method in brief: as §1
A549 = assay: Antiproliferative activity against human A549 cells assessed as cell growth at 10 uM; format: functional; conditions: read-out: Activity
Method in brief: (§2)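 NCI 60 cell line panel, single-dose screen (10^-5 M) run by the developmental therapeutics program protocol. Results are given as growth percent of treated cells relative to untreated control cells for each line.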

HOP-62 = assay: Antiproliferative activity against human HOP62 cells assessed as cell growth at 10 uM; format: functional; conditions: read-out: Activity; method in brief: as §2
[4] = Antiproliferative activity against human Hs 578T cells assessed as cell growth at 10 uM; format: functional; conditions: read-out: Activity; method in brief: as §2
MDA-MB-231 = assay: Antiproliferative activity against human MDA-MB-231 cells assessed as cell growth at 10 uM; format: functional; conditions: read-out: Activity; method in brief: as §2
MDA-MB-435 = assay: Antiproliferative activity against human MDA-MB-435 cells assessed as cell growth at 10 uM; format: functional; conditions: read-out: Activity; method in brief: as §2
NCI/ADR-RES = assay: Antiproliferative activity against human NCI/ADR-RES cells assessed as cell growth at 10 uM; format: functional; conditions: read-out: Activity; method in brief: as §2
T47D = assay: Antiproliferative activity against human T47D cells assessed as cell growth at 10 uM; format: functional; conditions: read-out: Activity
Method in brief: (§3)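 NCI 60 cell line panel, single dose (10^-5 M), run per the Developmental Therapeutics Program protocol (one dose mean graph). Each result is the growth percentage of treated cells relative to untreated control cells.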

OVCAR-3 = assay: Antiproliferative activity against human OVCAR-3 cells assessed as cell growth at 10 uM; format: functional; conditions: read-out: Activity; method in brief: as §2
OVCAR-4 = assay: Antiproliferative activity against human OVCAR4 cells assessed as cell growth at 10 uM; format: functional; conditions: read-out: Activity; method in brief: as §2
OVCAR-5 = assay: Antiproliferative activity against human OVCAR5 cells assessed as cell growth at 10 uM; format: functional; conditions: read-out: Activity; method in brief: as §2
OVCAR-8 = assay: Antiproliferative activity against human OVCAR8 cells assessed as cell growth at 10 uM; format: functional; conditions: read-out: Activity; method in brief: as §2
CCRF-CEM = assay: Antiproliferative activity against human CCRF-CEM cells assessed as cell growth at 10 uM; format: functional; conditions: read-out: Activity; method in brief: as §2
HL-60(TB) = assay: Antiproliferative activity against human HL-60(TB) cells assessed as cell growth at 10 uM; format: functional; conditions: read-out: Activity
Method in brief: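 NCI Developmental Therapeutics Program 60-cell-line one-dose screen at 10^-5 M. Readout is growth percentage of treated cells relative to untreated control cells.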

K562 = assay: Antiproliferative activity against human K562 cells assessed as cell growth at 10 uM; format: functional; conditions: read-out: Activity; method in brief: as §2
[5] = Antiproliferative activity against human RPMI8266 cells assessed as cell growth at 10 uM; format: functional; conditions: read-out: Activity; method in brief: as §2
SR = assay: Antiproliferative activity against human SR cells assessed as cell growth at 10 uM; format: functional; conditions: read-out: Activity; method in brief: as §3
786-0 = assay: Antiproliferative activity against human 786-0 cells assessed as cell growth at 10 uM; format: functional; conditions: read-out: Activity; method in brief: as §2
A498 = assay: Antiproliferative activity against human A498 cells assessed as cell growth at 10 uM; format: functional; conditions: read-out: Activity; method in brief: as §2
ACHN = assay: Antiproliferative activity against human ACHN cells assessed as cell growth at 10 uM; format: functional; conditions: read-out: Activity; method in brief: as §2
CAKI-1 = assay: Antiproliferative activity against human Caki1 cells assessed as cell growth at 10 uM; format: functional; conditions: read-out: Activity; method in brief: as §2
SN12C = assay: Antiproliferative activity against human SN12C cells assessed as cell growth at 10 uM; format: functional; conditions: read-out: Activity; method in brief: as §2
TK-10 = assay: Antiproliferative activity against human TK10 cells assessed as cell growth at 10 uM; format: functional; conditions: read-out: Activity; method in brief: as §3
UO-31 = assay: Antiproliferative activity against human UO31 cells assessed as cell growth at 10 uM; format: functional; conditions: read-out: Activity; method in brief: as §3
LOX IMVI = assay: Antiproliferative activity against human LOXIMVI cells assessed as cell growth at 10 uM; format: functional; conditions: read-out: Activity; method in brief: as §2
M14 = assay: Antiproliferative activity against human M14 cells assessed as cell growth at 10 uM; format: functional; conditions: read-out: Activity; method in brief: as §2
Malme-3M = assay: Antiproliferative activity against human MALME-3M cells assessed as cell growth at 10 uM; format: functional; conditions: read-out: Activity; method in brief: as §2
SK-MEL-2 = assay: Antiproliferative activity against human SK-MEL-2 cells assessed as cell growth at 10 uM; format: functional; conditions: read-out: Activity; method in brief: as §2
SK-MEL-28 = assay: Antiproliferative activity against human SK-MEL-28 cells assessed as cell growth at 10 uM; format: functional; conditions: read-out: Activity; method in brief: as §2
SK-MEL-5 = assay: Antiproliferative activity against human SK-MEL-5 cells assessed as cell growth at 10 uM; format: functional; conditions: read-out: Activity; method in brief: as §2
PC-3 = assay: Antiproliferative activity against human PC3 cells assessed as cell growth at 10 uM; format: functional; conditions: read-out: Activity; method in brief: as §2
SF-268 = assay: Antiproliferative activity against human SF268 cells assessed as cell growth at 10 uM; format: functional; conditions: read-out: Activity; method in brief: as §2
SF-295 = assay: Antiproliferative activity against human SF295 cells assessed as cell growth at 10 uM; format: functional; conditions: read-out: Activity; method in brief: as §2
SNB-19 = assay: Antiproliferative activity against human SNB19 cells assessed as cell growth at 10 uM; format: functional; conditions: read-out: Activity; method in brief: as §2
SNB-75 = assay: Antiproliferative activity against human SNB75 cells assessed as cell growth at 10 uM; format: functional; conditions: read-out: Activity; method in brief: as §3
U-251 = assay: Antiproliferative activity against human U251 cells assessed as cell growth at 10 uM; format: functional; conditions: read-out: Activity; method in brief: as §3
HOP-92 = assay: Antiproliferative activity against human HOP92 cells assessed as cell growth at 10 uM; format: functional; conditions: read-out: Activity; method in brief: as §2
NCI-H23 = assay: Antiproliferative activity against human NCI-H23 cells assessed as cell growth at 10 uM; format: functional; conditions: read-out: Activity; method in brief: as §2
NCI-H322M = assay: Antiproliferative activity against human NCI-H322M cells assessed as cell growth at 10 uM; format: functional; conditions: read-out: Activity; method in brief: as §2
NCI-H460 = assay: Antiproliferative activity against human NCI-H460 cells assessed as cell growth at 10 uM; format: functional; conditions: read-out: Activity; method in brief: as §2
NCI-H522 = assay: Antiproliferative activity against human NCI-H522 cells assessed as cell growth at 10 uM; format: functional; conditions: read-out: Activity; method in brief: as §2
COLO 205 = assay: Antiproliferative activity against human COLO205 cells assessed as cell growth at 10 uM; format: functional; conditions: read-out: Activity; method in brief: as §2
HCC 2998 = assay: Antiproliferative activity against human HCC2998 cells assessed as cell growth at 10 uM; format: functional; conditions: read-out: Activity; method in brief: as §2
HCT-116 = assay: Antiproliferative activity against human HCT116 cells assessed as cell growth at 10 uM; format: functional; conditions: read-out: Activity; method in brief: as §2
[6] = molecular target: Telomerase reverse transcriptase (Homo sapiens) (UniProt O14746); assay: Inhibition of TERT in human H1299 cells assessed as residual transcriptional activity at 10 uM after 24 hrs by SEAP reporter gene assay; values are per cent of control
Telomerase reverse transcriptase (Homo sapiens), sequence (O14746 whole entry): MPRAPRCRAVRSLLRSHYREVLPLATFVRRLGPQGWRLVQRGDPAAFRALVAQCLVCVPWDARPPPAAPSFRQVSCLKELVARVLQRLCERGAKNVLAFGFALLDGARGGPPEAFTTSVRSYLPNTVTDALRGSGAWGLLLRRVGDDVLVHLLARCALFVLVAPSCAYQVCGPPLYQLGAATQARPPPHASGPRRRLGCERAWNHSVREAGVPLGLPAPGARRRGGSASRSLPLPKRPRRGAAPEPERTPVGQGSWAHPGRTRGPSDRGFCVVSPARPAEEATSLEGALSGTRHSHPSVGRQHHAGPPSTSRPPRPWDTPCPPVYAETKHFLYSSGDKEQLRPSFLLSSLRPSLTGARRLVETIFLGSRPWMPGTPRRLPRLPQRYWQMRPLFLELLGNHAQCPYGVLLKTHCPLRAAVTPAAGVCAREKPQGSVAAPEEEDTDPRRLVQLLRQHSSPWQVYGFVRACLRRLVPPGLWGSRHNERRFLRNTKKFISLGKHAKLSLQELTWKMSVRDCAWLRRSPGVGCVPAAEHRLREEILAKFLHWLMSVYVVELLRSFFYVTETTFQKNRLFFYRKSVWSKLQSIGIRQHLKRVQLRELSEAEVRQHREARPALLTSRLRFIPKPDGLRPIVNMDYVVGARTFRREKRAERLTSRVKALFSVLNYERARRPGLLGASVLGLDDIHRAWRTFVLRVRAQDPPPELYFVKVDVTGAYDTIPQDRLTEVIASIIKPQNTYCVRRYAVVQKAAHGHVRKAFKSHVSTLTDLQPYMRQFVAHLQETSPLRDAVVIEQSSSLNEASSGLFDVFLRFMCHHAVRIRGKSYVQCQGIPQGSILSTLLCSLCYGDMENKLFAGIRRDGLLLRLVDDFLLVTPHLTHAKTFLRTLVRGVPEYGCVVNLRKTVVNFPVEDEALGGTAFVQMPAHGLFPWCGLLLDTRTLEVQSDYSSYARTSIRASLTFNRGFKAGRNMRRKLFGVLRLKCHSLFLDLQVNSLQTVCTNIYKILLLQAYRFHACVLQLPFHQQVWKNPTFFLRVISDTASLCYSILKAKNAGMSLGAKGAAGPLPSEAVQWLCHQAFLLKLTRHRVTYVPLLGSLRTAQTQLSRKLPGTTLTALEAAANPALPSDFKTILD

For `Cc1ccc(-c2nc3ccc4c(c3[nH]2)C(=O)c2ccccc2C4=O)cc1`, which viability at 1 µM [1] is on record?
The viability at 1 µM was 75%.

And the viability at 10 µM [2]?
Its viability at 10 µM is 72%.

And the viability at 100 µM [3]?
The viability at 100 µM was 16%.

What about the growth at 10 µM (A549) of the same compound?
Its growth at 10 µM is 55.7%.

What about the growth at 10 µM (HOP-62) of the same compound?
The growth at 10 µM was 110%.

And the growth at 10 µM [4]?
The growth at 10 µM was 138%.

What about the growth at 10 µM (MDA-MB-231) of the same compound?
Its growth at 10 µM is 97.6%.

And the growth at 10 µM (MDA-MB-435)?
The growth at 10 µM was 105%.

What about the growth at 10 µM (NCI/ADR-RES) of the same compound?
Its growth at 10 µM is 104%.

And the growth at 10 µM (T47D)?
The growth at 10 µM was 76%.

And the growth at 10 µM (OVCAR-3)?
Its growth at 10 µM is 96.1%.

What about the growth at 10 µM (OVCAR-4) of the same compound?
The growth at 10 µM was 96.8%.

And the growth at 10 µM (OVCAR-5)?
Its growth at 10 µM is 106%.

What about the growth at 10 µM (OVCAR-8) of the same compound?
The growth at 10 µM was 96.4%.

And the growth at 10 µM (CCRF-CEM)?
Its growth at 10 µM is 101%.

And the growth at 10 µM (HL-60(TB))?
The growth at 10 µM was 125%.

What about the growth at 10 µM (K562) of the same compound?
Its growth at 10 µM is 102%.

And the growth at 10 µM [5]?
The growth at 10 µM was 91.5%.

And the growth at 10 µM (SR)?
Its growth at 10 µM is 114%.

And the growth at 10 µM (786-0)?
Its growth at 10 µM is 113%.

What about the growth at 10 µM (A498) of the same compound?
Its growth at 10 µM is 176%.

And the growth at 10 µM (ACHN)?
The growth at 10 µM was 101%.

What about the growth at 10 µM (CAKI-1) of the same compound?
The growth at 10 µM was 110%.

What about the growth at 10 µM (SN12C) of the same compound?
The growth at 10 µM was 103%.

What about the growth at 10 µM (TK-10) of the same compound?
The growth at 10 µM was 154%.

And the growth at 10 µM (UO-31)?
Its growth at 10 µM is 75.2%.

And the growth at 10 µM (LOX IMVI)?
Its growth at 10 µM is 104%.

And the growth at 10 µM (M14)?
The growth at 10 µM was 106%.

And the growth at 10 µM (Malme-3M)?
Its growth at 10 µM is 97.6%.

What about the growth at 10 µM (SK-MEL-2) of the same compound?
The growth at 10 µM was 79.6%.

And the growth at 10 µM (SK-MEL-28)?
Its growth at 10 µM is 154%.

And the growth at 10 µM (SK-MEL-5)?
The growth at 10 µM was 88%.

And the growth at 10 µM (PC-3)?
Its growth at 10 µM is 87.6%.

And the growth at 10 µM (SF-268)?
Its growth at 10 µM is 106%.

And the growth at 10 µM (SF-295)?
The growth at 10 µM was 94.2%.

What about the growth at 10 µM (SNB-19) of the same compound?
The growth at 10 µM was 97.8%.

What about the growth at 10 µM (SNB-75) of the same compound?
Its growth at 10 µM is 107%.

And the growth at 10 µM (U-251)?
The growth at 10 µM was 104%.

What about the growth at 10 µM (HOP-92) of the same compound?
Its growth at 10 µM is 77.3%.

And the growth at 10 µM (NCI-H23)?
Its growth at 10 µM is 98.8%.

What about the growth at 10 µM (NCI-H322M) of the same compound?
Its growth at 10 µM is 84.6%.

And the growth at 10 µM (NCI-H460)?
The growth at 10 µM was 93.6%.

And the growth at 10 µM (NCI-H522)?
The growth at 10 µM was 84.7%.

And the growth at 10 µM (COLO 205)?
The growth at 10 µM was 108%.

What about the growth at 10 µM (HCC 2998) of the same compound?
The growth at 10 µM was 104%.

What about the growth at 10 µM (HCT-116) of the same compound?
Its growth at 10 µM is 99.8%.

What about the residual activity [6] of the same compound?
Its residual activity is 82%.
